Eleven compounds from ChEMBL document CHEMBL5136960, “Discovery of sustainable drugs for Alzheimer's disease: cardanol-derived cholinesterase inhibitors with antioxidant and anti-amyloid properties” (RSC Med Chem, 2021) can be followed below.

The target of data set [1] is T1, Cholinesterase (Homo sapiens, UniProt P06276). The data set is described as follows: Inhibition of BChE in human serum at 20 uM by Ellman's method. Type of data set: cell-free. The method in brief:
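Human serum BChE, 0.02 U, in 0.1 M phosphate pH 8.0 with 340 μM DTNB and 5% methanol final. Compound preincubated with enzyme 20 min at 37 °C, then 550 μM butyrylthiocholine iodide added. Initial rate read as A412 over 240 s, with an enzyme-free blank. Percent inhibition at a single 20 μM. Mean of ≥2 independent experiments, each in triplicate.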

Data set [2] in a line: Antioxidant activity assessed as gallic acid equivalents by HORAC assay. In kind it is functional. In short, it runs like this:
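Hydroxyl radical scavenging (HORAC kit). Methanol stocks (2-4 mM) diluted to 50 µM in assay buffer. Sample and fluorescein incubated 30 min at room temperature, then hydroxyl radical initiator and Fenton reagent added. Fluorescence decay read at ex 480/em 530 nm. AUC minus blank, divided by AUC of 50 µM gallic acid minus blank, gives gallic acid equivalents.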

Data set [3] has as its target T2, Acetylcholinesterase (Homo sapiens, UniProt P22303). Briefly: Inhibition of AChE in human serum at 20 uM by Ellman's method. Type of data set: cell-free.
Data set [4] concerns the target Amyloid-beta precursor protein (Homo sapiens) (UniProt P05067). Briefly: Inhibition of amyloid beta42 (unknown origin) aggregation assessed as non toxic aggregrates formation measured after 48 hrs TEM imaging analysis. In short, it runs like this: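 Synthetic Aβ42, freeze-dried, redissolved in PBS pH 7.4 to 60 µM and vortexed about 5 min. Compound added at 1:5 Aβ42:compound. A 20 µL aliquot applied to the grid for 2 min, negatively stained with 1% uranyl acetate for 2 min, dried and imaged by TEM at 120 kV.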

For data set [5], the target named is T1, Cholinesterase. The data set is described as follows: Inhibition of BChE in human serum by Ellman's method. In kind it is cell-free. In short, it runs like this: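 Human serum BChE, 0.02 U, in 0.1 M phosphate pH 8.0 with 340 μM DTNB and 5% methanol final. 20 min enzyme–compound preincubation at 37 °C, then 550 μM butyrylthiocholine iodide added. Rate from A412 slope over 240 s, blank-corrected. Five concentrations chosen to give 20–80% inhibition. IC50 taken from log concentration–inhibition curves. Mean of ≥2 independent triplicate experiments.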

Data set [6] addresses T2, Acetylcholinesterase. Briefly: Inhibition of AChE in human serum by Ellman's method. In kind it is cell-free.
The subject of data set [7] is HepG2. The data set is described as follows: Cytotoxicity against human HepG2 cells assessed as cell viability upto 10 uM for 24 hrs by MTT assay. Type of data set: toxicity, cell-based. Conditions: hepg2, 24 h. In short, it runs like this: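 HepG2 cells grown in DMEM with 10% FBS and penicillin/streptomycin at 37 °C, 5% CO2. Seeded at 5×10^3 cells/well and left to adhere overnight. Exposed 24 h to 1.25-10 µM, with DMSO vehicle as control. Then 300 µM MTT in DMEM for 2 h at 37 °C. Formazan dissolved in DMSO and read at 570 nm.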

Data set [8] in a line: Solubility of compound in 5% DMSO/PBS solution. In kind it is physicochemical.
Data set [9] can be described thus: Stability in plasma (unknown orgin) measured after 120 mins. In kind it is ADME, cell-free. The settings on record: read-out: Stability. In short, it runs like this: (§1)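 Pooled human plasma. Compound added from a 1 µM DMSO solution and incubated at 37 °C for 0, 15, 30, 60 or 120 min. Reaction stopped with cold acetonitrile containing internal standard, then centrifuged. Supernatant analysed by reverse-phase C18 HPLC-MS in positive mode. Compound/IS peak-area ratio at each time, relative to 0 min, gives percent remaining. Phosphate buffer pH 7.4 used as control matrix, rivastigmine as positive control.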

Data set [10] has as its system SH-SY5Y. Briefly: Inhibition of TBH-induced reactive oxygen species production in human SHSY-5Y cells at 10 uM preincubated for 24 hrs followed by TBH addition by DCFH-DA staining based flow cytometry. Type of data set: functional, cell-based.
Data set [11] in a line: Stability in plasma (unknown orgin) measured upto 60 mins. In kind it is ADME, cell-free. The settings on record: 1 h. In short, it runs like this: as §1

SMILES strings stand for the structures. Calls of active or inactive are those of the source. No cut-off for these calls is given here.

T1 sequence (P06276 whole entry): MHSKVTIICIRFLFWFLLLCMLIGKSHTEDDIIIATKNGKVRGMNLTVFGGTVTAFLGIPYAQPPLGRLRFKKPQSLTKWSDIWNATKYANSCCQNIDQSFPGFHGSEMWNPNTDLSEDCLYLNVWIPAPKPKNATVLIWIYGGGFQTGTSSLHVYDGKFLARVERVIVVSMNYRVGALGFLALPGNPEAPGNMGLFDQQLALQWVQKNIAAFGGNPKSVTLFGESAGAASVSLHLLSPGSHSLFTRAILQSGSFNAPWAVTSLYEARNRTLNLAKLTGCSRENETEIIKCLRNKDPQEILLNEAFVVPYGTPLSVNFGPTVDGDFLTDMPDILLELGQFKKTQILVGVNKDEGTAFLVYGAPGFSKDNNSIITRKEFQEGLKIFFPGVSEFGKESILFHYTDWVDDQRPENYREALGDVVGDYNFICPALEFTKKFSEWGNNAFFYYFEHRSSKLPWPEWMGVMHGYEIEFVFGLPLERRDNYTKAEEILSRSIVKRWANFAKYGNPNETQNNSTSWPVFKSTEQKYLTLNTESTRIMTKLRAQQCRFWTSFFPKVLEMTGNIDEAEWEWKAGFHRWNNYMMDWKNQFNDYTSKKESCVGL
T2 sequence (P22303 whole entry): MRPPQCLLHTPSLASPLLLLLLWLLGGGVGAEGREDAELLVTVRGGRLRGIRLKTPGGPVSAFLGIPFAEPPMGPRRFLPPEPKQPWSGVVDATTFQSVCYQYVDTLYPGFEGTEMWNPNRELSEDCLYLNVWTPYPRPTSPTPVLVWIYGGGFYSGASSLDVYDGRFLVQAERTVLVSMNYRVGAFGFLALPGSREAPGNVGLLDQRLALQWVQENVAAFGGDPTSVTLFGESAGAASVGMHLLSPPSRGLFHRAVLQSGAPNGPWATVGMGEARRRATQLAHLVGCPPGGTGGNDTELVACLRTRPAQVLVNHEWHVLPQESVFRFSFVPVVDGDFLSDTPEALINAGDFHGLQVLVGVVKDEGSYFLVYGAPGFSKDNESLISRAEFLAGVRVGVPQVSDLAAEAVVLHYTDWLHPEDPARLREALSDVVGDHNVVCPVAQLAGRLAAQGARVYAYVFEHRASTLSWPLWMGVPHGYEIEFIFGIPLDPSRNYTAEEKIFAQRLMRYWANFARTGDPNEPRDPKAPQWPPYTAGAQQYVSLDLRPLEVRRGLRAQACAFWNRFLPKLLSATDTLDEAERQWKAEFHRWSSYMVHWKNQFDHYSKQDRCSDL
Chain of Amyloid-beta precursor protein (Homo sapiens) (P05067 whole entry): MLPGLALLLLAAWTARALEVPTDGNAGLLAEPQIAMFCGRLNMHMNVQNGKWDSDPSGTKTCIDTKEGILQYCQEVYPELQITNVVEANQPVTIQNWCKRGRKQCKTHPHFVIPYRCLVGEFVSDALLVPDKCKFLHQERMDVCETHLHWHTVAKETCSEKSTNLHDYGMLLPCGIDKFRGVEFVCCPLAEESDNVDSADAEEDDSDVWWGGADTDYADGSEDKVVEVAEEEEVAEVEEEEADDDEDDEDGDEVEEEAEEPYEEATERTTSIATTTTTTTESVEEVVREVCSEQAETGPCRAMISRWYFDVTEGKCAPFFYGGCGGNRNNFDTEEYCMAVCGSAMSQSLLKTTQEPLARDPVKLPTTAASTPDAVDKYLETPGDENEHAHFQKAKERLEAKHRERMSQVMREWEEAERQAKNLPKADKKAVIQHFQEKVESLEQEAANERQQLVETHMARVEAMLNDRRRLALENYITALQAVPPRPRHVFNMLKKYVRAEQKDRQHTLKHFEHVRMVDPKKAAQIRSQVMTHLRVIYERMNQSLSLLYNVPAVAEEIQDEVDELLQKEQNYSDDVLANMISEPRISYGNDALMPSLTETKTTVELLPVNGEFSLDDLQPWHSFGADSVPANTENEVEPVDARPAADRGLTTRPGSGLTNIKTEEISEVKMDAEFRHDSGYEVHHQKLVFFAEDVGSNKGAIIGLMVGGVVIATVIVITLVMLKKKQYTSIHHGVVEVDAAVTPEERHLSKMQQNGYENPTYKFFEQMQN

Turning to `OCCCCCCCCc1ccc(CN2CCNCC2)c(O)c1`, the inhibition in data set [1] was 17.7%; in data set [3], under 10%. In addition, the Activity in data set [2] was determined as 1.49 equiv.
Turning to `OCCCCCCCCc1ccc(CN2CCSCC2)c(O)c1`, the inhibition in data set [1] was found to be 16.6%; in [3], 12.1%. For the same compound, in data set [2], the Activity was 4.38 equiv.
Regarding `CCN(CC)Cc1ccc(CCCCCCCCO)cc1O`, the inhibition in data set [1] was 50.5%; in [3] it was 12.4%. The inhibition result in [4] is “Active”. Moreover, the Activity in data set [2] is 5.49 equiv. The compound further showed a half-maximal inhibitory concentration (IC50) in data set [5] of 17.5 µM.
As to `CC(=O)N1CCN(Cc2ccc(CCCCCCCCO)cc2O)CC1`, the inhibition in [1] was under 5%; in data set [3], under 10%. The Activity in data set [2] was found to be 4.52 equiv.
For the compound `CN(Cc1ccccc1)Cc1ccc(CCCCCCCCO)cc1O`, the figures for the inhibition in data set [1] and in [3] were 68.3% and 19.4%, respectively. Also, in data set [4], the inhibition entry is “Active”. Besides, the Activity in data set [2] came to 3.7 equiv. The same compound yielded an IC50 in data set [5] of 6.74 µM.
Turning to `OCCCCCCCCc1ccc(CN2CCCCC2)c(O)c1`, the inhibition in data set [1] came to 73.5%; in data set [3], 40.5%. Moreover, the inhibition result in data set [4] and in data set [10] was “Active” each time. For the same compound, the half-maximal inhibitory concentration (IC50) is 30 µM in data set [6] and 6.12 µM in data set [5]. Further, the figures for the Activity result in [7] and in data set [2] were “Non-Toxic” and 4.37 equiv, respectively. In [8], this compound came in with a solubility of under 3.9 mM. The remaining at 2 h in data set [9] came out at 97%. Also, the Stability result in data set [11] was “Stable”.
Regarding `COc1cc(/C=C/C(=O)O)ccc1O`, the Activity in data set [2] stood at 4.04 equiv.
For `OCCCCCCCCc1ccc(CN2CCOCC2)c(O)c1`, the inhibition is under 10% in data set [1] and under 5% in data set [3]. In [4], the inhibition result is “Active”. For the same compound, in [2], the Activity came to 9.73 equiv.
Take `CN1CCN(Cc2ccc(CCCCCCCCO)cc2O)CC1`: the figures for the inhibition in data set [1] and in [3] were 10.6% and under 5%, respectively. In addition, the Activity in data set [2] stood at 4.8 equiv.
In the case of `OCCCCCCCCc1ccc(CN2CCCCCC2)c(O)c1`, the values for the inhibition in data set [1] and in [3] were 77.1% and under 10%, respectively. The inhibition result in data set [4] and in data set [10] was “Active” each time. The half-inhibitory concentration (IC50) in [6] stood at 785 µM; in [5] it was 4.62 µM. For the same compound, the Activity result was “Non-Toxic” in data set [7] and 3.5 equiv in data set [2]. For the same compound, in data set [8], the solubility was under 5 mM. The remaining at 2 h in data set [9] was 85%. The Stability entry in data set [11] was “Stable”.
Take `OCCCCCCCCc1ccc(CN2CCCC2)c(O)c1`: the figures for the inhibition in [1] and in data set [3] were 59% and 31.1%, respectively. The values for the IC50 in data set [6] and in data set [5] were 47.6 µM and 13.3 µM, respectively. The Activity in data set [2] was found to be 4.88 equiv.
